Screening data as filed in PubChem BioAssay.
A selection: hits, their analogues and other compounds. The true share with any hit is near 3.5%.
FN deposition inh = inhibitors of fibronectin matrix deposition, primary screen, AH1F cells, Alexa488-fibronectin fluorescence, plate reader. actives 0.086% (n = 350,000). inhibition, % at 12.6 µM. AID 743247, 2014. AH1F fibroblasts, overnight;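 active means mean inhibition across replicates of 30% or more, regardless of how many single replicates reach that level; inconclusive means mean under 30% yet at least half of replicates reach 30%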;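 further: positive control wells lacked labelled fibronectin entirely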
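Material: AH1F fibroblasts assembling fluorescent fibronectin matrix; amount: 10000 AH1F cells/well; medium: DMEM, 2% serum; reagent: Alexa488-fibronectin, 24 nM final in well; dosing: single compound dose, delivered by pin transfer; incubation: 1 h adhesion, overnight exposure; detection: fluorescence after three HBSS washes, excitation 485 nm, emission 525 nm; measure: fibronectin deposition inhibition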
DENV2 CPE = inhibitors of DENV2 cytopathic effect, primary screen, cell-based, plate reader, single concentration; DENV2-infected cells, cytopathic effect rescue; CPE inhibition, % at 9.99 µM; actives 1.7% (n = 350,000); in the data active means CPE inhibition above about 20%, passing the limit was not always enough; inconclusive means no clear call, values can overlap the other calls; tested in BHK-21 cells;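 further: 0% = median of neutral control wells and 100% = median of positive control wells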
Env fusion inh = inhibitors of HIV-1 Env-driven cell-cell fusion, primary screen, HeLa-JRFL effector, CEM21 target cells, luciferase | inhibition, % at 12.3 µM | AID 651610, 2012 | actives 1.1% (n = 360,000);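 active means mean replicate inhibition score of at least 50 and every replicate individually at or above 50; inconclusive means only one of the two criteria met; inactive means mean below 50 and not all replicates reaching 50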;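 further: 0% = plate neutral controls and 100% = maraviroc near 300 nM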
PglD inh = C. jejuni PglD acetyltransferase inhibitors, primary screen, biochemical, DTNB colorimetric, single point; purified PglD enzyme, DTNB colorimetric CoA detection; inhibition, % at 12.5 µM; actives 0.098% (n = 360,000); AID 602405, 2012; in the data active means inhibition above about 16%, passing the limit was not always enough; inconclusive means no clear call, values can overlap the other calls
Ecoli rRNA inh = reduced GFP signal of wild-type E. coli, primary screen, bacterial rRNA inhibitor project, GFP/RFP fluorescence, OD600, single point; E. coli WT GFP vs humanized-ribosome RFP mutants, 24 h; hits give low values; DMSO median 0, no signal -100; GFP signal change (wild-type ribosome), % (test concentration not listed); actives 1.6% (n = 350,000);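 active means significant combined selectivity score with lowered wild-type GFP, culture density cut under 30%, mutant RFP and density less affected; inactive means any of these conditions unmet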
PGC1a acetyl inh = inhibitors of PGC1a acetylation signal, primary screen, cell-based, U2OS, AlphaScreen, inhibitor mode. AID 651687, 2012. actives 0.17% (n = 350,000). AlphaScreen anti-acetyl-lysine; with virally co-expressed GCN5 acetyltransferase. inhibition, % at 15.6 µM;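 active means every replicate shows inhibition of at least 40%; inconclusive means mean inhibition at least 40% but some replicate below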;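 further: 0% = neutral control wells and 100% = positive control wells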
An asterisk follows results filed as active; ? = inconclusive; · = not tested or not shown; ! = not active in a repeat; [ ] = remark or other dose.

SMILES	FN deposition inh	DENV2 CPE	Env fusion inh	PglD inh	Ecoli rRNA inh	PGC1a acetyl inh
CN1CC(c2ccc(Cl)c(Cl)c2)[C@@]2(COc3ccccc3C2=O)[C@@]12C(=O)Nc1ccccc12 (some centres undefined)	1	·	103*	-8	·	-7
CN(C)C(=O)C[C@H]1C[C@H]2c3cc(NC(=O)CC4CC4)ccc3O[C@H]2[C@@H](CO)O1	·	-1	-9[16.7 µM]	1	-3	4
COC(=O)[C@@]1(C)[C@H]2C(=O)N(Cc3ccccc3)C(=O)[C@H]2[C@H]2CN=C(SCc3ccccc3)N21	1	-12	77*	2	10	-1
CC(=O)NCC(=O)NC1CCCc2c1cnn2-c1ccc(C(C)(C)C)cc1 (centres undefined)	-3	31*	8	7	-10	-8
O=C(C[C@H]1CC[C@@H]2NC[C@H](O)COC[C@H]2O1)NCc1ccc2c(c1)OCO2	6	18	-5[16.7 µM]	-3	1	2
COCCNC(=O)c1cc2c(-c3ccc(Cl)cc3)nn(C)c2s1	-1	-5	-83	1	-27*	-15
CCCCCCCCCn1c2c(c(=N)c3c1CCC3)CCC2	·	·	·	-1	·	·
C[C@@H]1CN([C@@H](C)CO)C(=O)c2cc(NC(=O)CCCN(C)C)ccc2O[C@@H](C)CCCCO[C@@H]1CN(C)Cc1ccc(C(F)(F)F)cc1	-3	1	-12[16.7 µM]	3	4	110*
CCS(=O)(=O)Nc1ccc2c(c1)C(=O)N(C)C[C@H](OC)[C@@H](C)CN[C@@H](C)CO2	-15	25*	-12[16.7 µM]	0	5	·
CCCN(C)C[C@@H]1Oc2ncc(-c3ccccc3F)cc2C(=O)N([C@H](C)CO)C[C@H]1C	·	-5	-6[16.7 µM]	2	3	-13
C[C@@H]1CCCCO[C@@H](CN(C)C(=O)C2CCCCC2)[C@@H](C)CN([C@@H](C)CO)C(=O)c2cc(NC(=O)C3CCCCC3)ccc2O1	·	2	-8[16.7 µM]	1	3	1
COc1ccc(-c2c3c(nc4sc(C(=O)Nc5cc(C)on5)c(N)c24)CCC3)cc1	·	·	·	-1	·	·
COc1ccc(S(=O)(=O)N2C[C@@H](O)COC[C@@H]3O[C@H](CC(=O)NCCCN(C)C)CC[C@H]32)cc1	-3	12	·	-5	1	-1
COc1ccc2c3c([nH]c2c1)[C@H](CO)N(C(=O)c1ccccc1)CC31CN(S(=O)(=O)c2cccs2)C1	·	82*	·	·	-6	-13
C[C@@H]1CN([C@@H](C)CO)C(=O)Cc2cc(NS(=O)(=O)c3ccccc3)ccc2O[C@@H]1CN(C)Cc1ccc(Cl)c(Cl)c1	·	-10	13[16.7 µM]	1	-4	-11
O=C(N[C@@H]1C=C[C@@H](CC(=O)N2CCOCC2)O[C@H]1CO)c1ccc2c(c1)OCO2	·	5	11[16.7 µM]	-1	0	0
O=[N+]([O-])c1ccc(/C=N/N2CCCCC2)cc1	-2	33*	-54	-5	8	16
O=C(NCCN1CCC(n2c(=O)[nH]c3ccccc32)CC1)c1ccc(OC(F)(F)F)cc1	-3	3	-40	·	-23	·
CCSc1nc(-c2ccc(OC)cc2)cc(-c2ccccc2)c1C#N	·	9	·	-3	10	24
CCCN1[C@H](C(=O)NCC(F)(F)F)[C@@H](CO)[C@@H]2Cn3c(ccc(-c4ccccc4)c3=O)[C@@H]21	·	92*	·	6	1	-6
C[C@H]1CN([C@@H](C)CO)C(=O)c2cccc(NC(=O)c3cnccn3)c2O[C@@H]1CN(C)Cc1ccncc1	2	-5	·	0	-2	0
C[C@H](CO)N1C[C@H](C)[C@@H](CN(C)S(=O)(=O)c2ccccc2)Oc2cc(-c3cccc(F)c3)ccc2S1(=O)=O	·	?	18[16.7 µM]	2	-1	-18
C[C@H]1CCCCO[C@@H](CN(C)C(=O)c2ccccc2)[C@@H](C)CN([C@@H](C)CO)C(=O)c2cc(NC(=O)Nc3ccc(F)cc3)ccc2O1	13	22*	45[16.7 µM]	7	-2	?
O=C(C[C@@H]1CC[C@@H](NC(=O)C2CCOCC2)[C@@H](CO)O1)NCC1CCCCC1	7	4	2[16.7 µM]	0	-1	-3
Nc1c(O)ccc2c1C(=O)c1ccccc1C2=O	4	18	-15	·	-56*	·
SMILES	FN deposition inh	DENV2 CPE	Env fusion inh	PglD inh	Ecoli rRNA inh	PGC1a acetyl inh
COC(=O)c1ccc(COc2ccc3c(c2)CCC3)o1	-13	3	-29	·	-24*	6
C[C@@H]1CN([C@H](C)CO)C(=O)c2cc(NC(=O)NC3CCCCC3)ccc2O[C@@H](C)CCCCO[C@H]1CN(C)Cc1ccc2c(c1)OCO2	·	63*	21[16.7 µM]	4	3	-2
COCCNC(=O)C[C@H]1C[C@H]2c3cc(NC(=O)C4CCOCC4)ccc3O[C@H]2[C@H](CO)O1	4	-10	37[16.7 µM]	0	3	2
CCc1cccc(-n2c(C)cc(O)cc2=O)c1	-1	61*	-25	·	-4	·
O=C(CSc1nc2ccccc2c(=O)n1-c1ccccc1F)NC1CC1	-11	22*	3	-2	-14	·
COc1ccc(CN(C)C[C@@H]2OCCCC[C@@H](C)Oc3ccc(NC(=O)CCCN(C)C)cc3C(=O)N([C@@H](C)CO)C[C@H]2C)cc1	·	5	6[16.7 µM]	-2	7	4
COc1cc(OC)c(NC(=O)Nc2ccc(OC)c(OC)c2)cc1Cl	-3	·	-32	5	·	3
COc1ccc2c3c([nH]c2c1)[C@H](CO)N(C(=O)Nc1ccc(F)cc1)CC31CCN(S(=O)(=O)c2cccs2)CC1	·	-8	·	·	2	3
O=C(NCc1cccnc1)Nc1ccc(Br)cc1Cl	·	10	56*	0	-20	·
CO[C@H]1CN(C)C(=O)c2ccc(NC(=O)c3ccc(Oc4ccccc4)cc3)cc2OC[C@@H](C)NC[C@H]1C	-12	31*	8[16.7 µM]	-1	-5	-16
Cc1ccc(OCC(=O)c2cc(C)n(-c3ccccc3)c2C)c([N+](=O)[O-])n1	-13	·	67*	·	·	·
CCCN1C/C(=C/c2ccc3c(c2)OCO3)C(=O)/C(=C/c2ccc3c(c2)OCO3)C1	9	2	-30	-8	·	14
COC(=O)C[C@@H]1CC[C@H]2[C@@H](COc3ccc(NC(=O)c4cccc(F)c4)cc3C(=O)N2C)O1	1	1	4[16.7 µM]	1	3	3
